# Reference: ChEMBL document CHEMBL1130133, “Terbenzimidazoles: influence of 2"-, 4-, and 5-substituents on cytotoxicity and relative potency as topoisomerase I poisons” (J Med Chem, 1997)
# pIC50: −log10 of the molar value.
# Tests used:
# [1] = target: T1, DNA topoisomerase 1 (Homo sapiens) (UniProt P11387); assay: Topoisomerase I mediated DNA cleavage; assay type: functional
# T1 sequence (whole entry): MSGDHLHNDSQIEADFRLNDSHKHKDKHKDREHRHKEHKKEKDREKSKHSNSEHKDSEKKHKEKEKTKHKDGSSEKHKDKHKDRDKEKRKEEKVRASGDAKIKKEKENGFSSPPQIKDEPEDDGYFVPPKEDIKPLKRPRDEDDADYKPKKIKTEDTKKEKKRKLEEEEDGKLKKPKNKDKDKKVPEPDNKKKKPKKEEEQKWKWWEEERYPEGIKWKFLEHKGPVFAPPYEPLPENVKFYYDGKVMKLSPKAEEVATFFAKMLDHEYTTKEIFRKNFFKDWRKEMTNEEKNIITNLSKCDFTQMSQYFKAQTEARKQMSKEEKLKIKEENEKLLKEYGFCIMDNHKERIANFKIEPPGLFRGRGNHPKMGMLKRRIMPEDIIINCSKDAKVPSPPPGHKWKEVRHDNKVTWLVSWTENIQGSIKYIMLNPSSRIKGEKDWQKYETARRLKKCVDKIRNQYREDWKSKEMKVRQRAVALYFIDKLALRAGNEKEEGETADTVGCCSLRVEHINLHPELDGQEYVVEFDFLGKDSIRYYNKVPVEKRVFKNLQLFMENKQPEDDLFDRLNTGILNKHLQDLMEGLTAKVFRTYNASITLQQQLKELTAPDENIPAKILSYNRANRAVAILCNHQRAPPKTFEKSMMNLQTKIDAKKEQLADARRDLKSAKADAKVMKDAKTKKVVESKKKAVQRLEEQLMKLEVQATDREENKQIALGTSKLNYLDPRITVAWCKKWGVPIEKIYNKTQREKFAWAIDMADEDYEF
# Summary of the method: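 Recombinant human topoisomerase I (expressed in E. coli) was incubated with end-labeled plasmid YEpG DNA and drug for 30 min at 37 °C. Drug was given as 10-fold serial dilutions from 0.01 to 10 µg/mL. Fragments were separated on gels and autoradiographed, typically with 24 h exposure. Cleavage was scored from the strongest specific band and expressed as concentration relative to reference compound (set to 1) giving equal cleavage.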
# [2] = test system: RPMI 8402; assay: Cytotoxicity using human lymphoblast RPMI 8402 cells.; assay type: functional, cell-based
# Summary of the method: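 Human lymphoblast RPMI 8402 cells were grown in suspension at 37 °C, 5% CO2, in RPMI with 10% heat-inactivated FBS, 2 mM L-glutamine, penicillin 100 U/mL and streptomycin 0.1 mg/mL. Cells were seeded at 2000/well and exposed continuously to a range of drug concentrations for 4 days, then read by MTT assay. A no-drug control was included, and each assay was run at least twice in six replica wells.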
Compound,REC [1],pIC50 [2]
CCc1nc2cc(-c3nc4cc(-c5nc6cc(-c7ccccc7)ccc6[nH]5)ccc4[nH]3)ccc2[nH]1,1,6.96
Cc1nc2cc(-c3nc4cc(-c5nc6cc(-c7ccccc7)ccc6[nH]5)ccc4[nH]3)ccc2[nH]1,2,6.96
c1ccc2cc(-c3ccc4[nH]c(-c5ccc6[nH]c(-c7ccc8[nH]cnc8c7)nc6c5)nc4c3)ccc2c1,1,7.10
CC(C)c1nc2cc(-c3nc4cc(-c5nc6cc(-c7ccccc7)ccc6[nH]5)ccc4[nH]3)ccc2[nH]1,0.05,7.22
Clc1ccc(-c2ccc3[nH]c(-c4ccc5[nH]c(-c6ccc7[nH]cnc7c6)nc5c4)nc3c2)cc1,2,7.05
c1ccc2c(-c3ccc4[nH]c(-c5ccc6[nH]c(-c7ccc8[nH]cnc8c7)nc6c5)nc4c3)cccc2c1,2,5.68
COc1ccc(-c2nc3cc(-c4nc5cc(-c6nc7cc(-c8ccccc8)ccc7[nH]6)ccc5[nH]4)ccc3[nH]2)cc1,20,6.42
c1ccc(-c2ccc3[nH]c(-c4ccc5[nH]c(-c6ccc7[nH]cnc7c6)nc5c4)nc3c2)cc1,1,–

# Further lines, with some results ahead:
REC [1],Compound,pIC50 [2]
0.5,CCCc1nc2cc(-c3nc4cc(-c5nc6cc(-c7ccccc7)ccc6[nH]5)ccc4[nH]3)ccc2[nH]1,7.22
> 1000,c1ccc2cc3[nH]c(-c4ccc5[nH]c(-c6ccc7[nH]cnc7c6)nc5c4)nc3cc2c1,< 4.00
20,c1ccc(-c2ccc3[nH]c(-c4ccc5[nH]c(-c6ccc7[nH]c(-c8ccccc8)nc7c6)nc5c4)nc3c2)cc1,7.22
1,c1ccc2c(c1)ccc1[nH]c(-c3ccc4[nH]c(-c5ccc6[nH]cnc6c5)nc4c3)nc12,4.60
5,c1ccc(-c2cccc3[nH]c(-c4ccc5[nH]c(-c6ccc7[nH]cnc7c6)nc5c4)nc23)cc1,5.15
0.5,COc1ccc(-c2ccc3[nH]c(-c4ccc5[nH]c(-c6ccc7[nH]cnc7c6)nc5c4)nc3c2)cc1,7.05
